Test results taken from ChEMBL document CHEMBL1127365, “Self-immolative prodrugs: candidates for antibody-directed enzyme prodrug therapy in conjunction with a nitroreductase enzyme” (J Med Chem, 1994).

Assays:
[1] = system: Mus musculus; assay: In vivo toxicity in mouse at dose 100 mg/kg when administered intraperitoneally on day 9; format: organism-based; design: dose 100 mg/kg, route intraperitoneal; conditions: ip
How it was run: (§1)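 Balb C mice (20-25 g), groups of 3, single ip injection in arachis oil; doses 1, 5, 10 or 100 mg/kg. Untreated and arachis-oil-only groups served as controls. Mice were fed rodent diet and water ad libitum. Body weight was recorded as % of day 0 on days 2, 3, 7 and 9, and deaths were noted.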

[2] = system: Mus musculus; assay: In vivo toxicity in mouse at dose 10 mg/kg when administered intraperitoneally on day 2; format: organism-based; design: dose 10 mg/kg, route intraperitoneal; conditions: ip; how it was run: as §1
[3] = system: Mus musculus; assay: In vivo toxicity in mouse at dose 100 mg/kg when administered intraperitoneally on day 3; format: organism-based; design: dose 100 mg/kg, route intraperitoneal; conditions: ip; how it was run: as §1
[4] = system: Mus musculus; assay: In vivo toxicity in mouse at dose 10 mg/kg when administered intraperitoneally on day 9; format: organism-based; design: dose 10 mg/kg, route intraperitoneal; conditions: ip; how it was run: as §1
[5] = system: Mus musculus; assay: In vivo toxicity in mouse at dose 10 mg/kg when administered intraperitoneally on day 7; format: organism-based; design: dose 10 mg/kg, route intraperitoneal; conditions: ip; how it was run: as §1
[6] = system: Mus musculus; assay: In vivo toxicity in mouse at dose 100 mg/kg when administered intraperitoneally on day 7; format: organism-based; design: dose 100 mg/kg, route intraperitoneal; conditions: ip; how it was run: as §1
[7] = system: Mus musculus; assay: In vivo toxicity in mouse at dose 1 mg/kg when administered intraperitoneally on day 9; format: organism-based; design: dose 1 mg/kg, route intraperitoneal; conditions: ip; how it was run: as §1
[8] = system: Mus musculus; assay: In vivo toxicity in mouse at dose 1 mg/kg when administered intraperitoneally on day 2; format: organism-based; design: dose 1 mg/kg, route intraperitoneal; conditions: ip; how it was run: as §1
[9] = system: Mus musculus; assay: In vivo toxicity in mouse at dose 1 mg/kg when administered intraperitoneally on day 3; format: organism-based; design: dose 1 mg/kg, route intraperitoneal; conditions: ip; how it was run: as §1
[10] = system: Mus musculus; assay: In vivo toxicity in mouse at dose 10 mg/kg when administered intraperitoneally on day 3; format: organism-based; design: dose 10 mg/kg, route intraperitoneal; conditions: ip; how it was run: as §1
[11] = system: Mus musculus; assay: In vivo toxicity in mouse at dose 1 mg/kg when administered intraperitoneally on day 7; format: organism-based; design: dose 1 mg/kg, route intraperitoneal; conditions: ip; how it was run: as §1
[12] = system: Mus musculus; assay: In vivo toxicity in mouse at dose 100 mg/kg when administered intraperitoneally on day 2; format: organism-based; design: dose 100 mg/kg, route intraperitoneal; conditions: ip; how it was run: as §1
[13] = system: V79; assay: (§2) Tested for the effect of enzyme activation on the cytotoxicity at 10 uM when incubated with chinese hamster V79 cells in presence of NADH; format: functional, Cricetulus griseus
How it was run: (§3)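 Chinese hamster V79 cells (2 × 10^5/mL) in PBS were exposed to the test agent plus NADH (500 μM), without enzyme, for 2 h at 37 °C. Cells were then harvested and assayed for colony-forming ability, reported as % survival. The supernatant was assayed by HPLC for remaining prodrug.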

[14] = system: V79; assay: (§4) Tested for the effect of enzyme activation on the cytotoxicity at 1 uM when incubated with chinese hamster V79 cells in presence of NADH and nitroreductase enzyme.; format: functional; conditions: Cricetulus griseus, read-out: Survival
How it was run: as §3, with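 “with” for “plus”, “μM) and E. coli B nitroreductase (10 μg/mL)” for “μM), without enzyme,”, “prodrug, giving % prodrug reduction.” for “prodrug.”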

[15] = system: V79; assay: as §2; format: functional; conditions: Cricetulus griseus, read-out: Survival; how it was run: as §3
[16] = system: V79; assay: (§5) Tested for the effect of enzyme activation on the cytotoxicity at 1 uM when incubated with chinese hamster V79 cells in presence of NADH; format: functional; conditions: Cricetulus griseus, read-out: Survival; how it was run: as §3
[17] = system: V79; assay: (§6) Tested for the effect of enzyme activation on the cytotoxicity at 10 uM when incubated with chinese hamster V79 cells; format: functional, Cricetulus griseus
[18] = system: V79; assay: (§7) Tested for the effect of enzyme activation on the cytotoxicity at 10 uM when incubated with chinese hamster V79 cells in presence of NADH and nitroreductase enzyme.; format: functional; conditions: Cricetulus griseus, read-out: Survival
How it was run: as §3, with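 “with” for “plus”, “μM) and E. coli B nitroreductase (10 μg/mL)” for “μM), without enzyme,”, “prodrug, giving % prodrug reduction.” for “prodrug.”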

[19] = system: V79; assay: as §5; format: functional, Cricetulus griseus; how it was run: as §3
[20] = system: V79; assay: as §7; format: functional, Cricetulus griseus
How it was run: as §3, with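 “with” for “plus”, “μM) and E. coli B nitroreductase (10 μg/mL)” for “μM), without enzyme,”, “prodrug, giving % prodrug reduction.” for “prodrug.”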

[21] = system: V79; assay: (§8) Tested for the effect of enzyme activation on the cytotoxicity at 1 uM when incubated with chinese hamster V79 cells; format: functional, Cricetulus griseus
[22] = system: V79; assay: as §6; format: functional; conditions: Cricetulus griseus, read-out: Survival
How it was run: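 Chinese hamster V79 cells (2 × 10^5/mL) in PBS were exposed to the test agent alone, without NADH or NR, for 2 h at 37 °C. Cells were then harvested and assayed for colony-forming ability, reported as % survival. The supernatant was checked by HPLC for remaining prodrug.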

[23] = system: V79; assay: as §4; format: functional, Cricetulus griseus
How it was run: as §3, with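 “with” for “plus”, “μM) and E. coli B nitroreductase (10 μg/mL)” for “μM), without enzyme,”, “prodrug, giving % prodrug reduction.” for “prodrug.”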

[24] = system: V79; assay: as §8; format: functional; conditions: Cricetulus griseus, read-out: Survival
[25] = system: V79; assay: as §5; format: functional, Cricetulus griseus; remark: listed apart in the source
[26] = system: V79; assay: (§9) Tested for the effect of enzyme activation on the cytotoxicity at 50 uM when incubated with chinese hamster V79 cells in presence of NADH; format: functional, Cricetulus griseus; how it was run: as §3
[27] = system: V79; assay: (§10) Tested for the effect of enzyme activation on the cytotoxicity at 50 uM when incubated with chinese hamster V79 cells in presence of NADH and nitroreductase enzyme.; format: functional, Cricetulus griseus
How it was run: as §3, with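 “with” for “plus”, “μM) and E. coli B nitroreductase (10 μg/mL)” for “μM), without enzyme,”, “prodrug, giving % prodrug reduction.” for “prodrug.”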

[28] = system: V79; assay: as §9; format: functional; conditions: Cricetulus griseus, read-out: Survival; how it was run: as §3
[29] = system: V79; assay: (§11) Tested for the effect of enzyme activation on the cytotoxicity at 50 uM when incubated with chinese hamster V79 cells; format: functional; conditions: Cricetulus griseus, read-out: Survival
[30] = system: V79; assay: as §11; format: functional, Cricetulus griseus
[31] = system: V79; assay: as §10; format: functional; conditions: Cricetulus griseus, read-out: Survival
How it was run: as §3, with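 “with” for “plus”, “μM) and E. coli B nitroreductase (10 μg/mL)” for “μM), without enzyme,”, “prodrug, giving % prodrug reduction.” for “prodrug.”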

[32] = system: Mus musculus; assay: Tested in vivo toxicity in mouse at dose 1 mg/kg when administered intraperitoneally on day 2; format: organism-based; design: dose 1 mg/kg, route intraperitoneal; conditions: ip
How it was run: (§12)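 Balb C mice (20-25 g), groups of 3, fed rodent diet and water ad libitum. Single ip injection in arachis oil at 1, 5, 10 or 100 mg/kg. Untreated and arachis-oil-only groups served as controls. Body weight recorded as % of day 0 on days 2, 3, 7 and 9.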

[33] = system: Mus musculus; assay: Tested in vivo toxicity in mouse at dose 1 mg/kg when administered intraperitoneally on day 3; format: organism-based; design: dose 1 mg/kg, route intraperitoneal; conditions: ip; how it was run: as §12
[34] = system: Mus musculus; assay: Tested in vivo toxicity in mouse at dose 1 mg/kg when administered intraperitoneally on day 7; format: organism-based; design: dose 1 mg/kg, route intraperitoneal; conditions: ip; how it was run: as §12
[35] = system: Mus musculus; assay: Tested in vivo toxicity in mouse at dose 1 mg/kg when administered intraperitoneally on day 9; format: organism-based; design: dose 1 mg/kg, route intraperitoneal; conditions: ip; how it was run: as §12

Cc1c2oc3c(C)ccc(C(=O)N[C@@H]4C(=O)N[C@H](C(C)C)C(=O)N5CCC[C@H]5C(=O)N(C)CC(=O)N(C)[C@@H](C(C)C)C(=O)O[C@@H]4C)c3nc-2c(C(=O)N[C@@H]2C(=O)N[C@H](C(C)C)C(=O)N3CCC[C@H]3C(=O)N(C)CC(=O)N(C)[C@@H](C(C)C)C(=O)O[C@@H]2C)c(NC(=O)OCc2ccc([N+](=O)[O-])cc2)c1=O [listing 1 of 2 here]
Weight [1]: 96%
Weight [2]: 109%
Weight [3]: 95.6%
Weight [4]: 110%
Weight [5]: 108%
Weight [6]: 95%
Weight [7]: 103%
Weight [8]: 102%
Weight [9]: 101%
Weight [10]: 105%
Weight [11]: 101%
Weight [12]: 96.4%

Cc1c2oc3c(C)ccc(C(=O)N[C@@H]4C(=O)N[C@H](C(C)C)C(=O)N5CCC[C@H]5C(=O)N(C)CC(=O)N(C)[C@@H](C(C)C)C(=O)O[C@@H]4C)c3nc-2c(C(=O)N[C@@H]2C(=O)N[C@H](C(C)C)C(=O)N3CCC[C@H]3C(=O)N(C)CC(=O)N(C)[C@@H](C(C)C)C(=O)O[C@@H]2C)c(NC(=O)OCc2ccc([N+](=O)[O-])cc2)c1=O [listing 2 of 2 here]
Prodrug reduction [13]: 0%
viability at 1 µM [14]: 27.4%
viability at 10 µM [15]: 44.6%
viability at 1 µM [16]: 102%
Prodrug reduction [17]: 0%
viability at 10 µM [18]: < 0.001%
Prodrug reduction [19]: 0%
Prodrug reduction [20]: 93%
Prodrug reduction [21]: 0%
viability at 10 µM [22]: 39.3%
Prodrug reduction [23]: 90.5%
viability at 1 µM [24]: 98.3%

COC12C(COC(N)=O)C3=C(C(O)=C(C)C(=N)C3=O)N1CC1C2N1C(=O)OCc1ccc([N+](=O)[O-])cc1 (stereo unspecified)
viability at 1 µM [14]: 25.4%
Prodrug reduction [25]: 0%
viability at 1 µM [16]: 70.8%
Prodrug reduction [21]: 0%
Prodrug reduction [23]: 91%
viability at 1 µM [24]: 76.7%

O=C(Nc1ccc(N(CCCl)CCCl)cc1)OCc1ccc([N+](=O)[O-])cc1
Prodrug reduction [26]: 0%
Prodrug reduction [27]: 30%
viability at 50 µM [28]: 34.1%
viability at 50 µM [29]: 27.1%
Prodrug reduction [30]: 0%
viability at 50 µM [31]: < 0.001%

Cc1c2oc3c(C)ccc(C(=O)N[C@@H]4C(=O)N[C@H](C(C)C)C(=O)N5CCC[C@H]5C(=O)N(C)CC(=O)N(C)[C@@H](C(C)C)C(=O)O[C@@H]4C)c3nc-2c(C(=O)N[C@@H]2C(=O)N[C@H](C(C)C)C(=O)N3CCC[C@H]3C(=O)N(C)CC(=O)N(C)[C@@H](C(C)C)C(=O)O[C@@H]2C)c(N)c1=O (stereo in doubt) [DACTINOMYCIN]
Weight [32]: 98.6%
Weight [33]: 95%
Weight [34]: 101.6%
Weight [35]: 103%

O=C(OCc1ccc([N+](=O)[O-])cc1)Oc1ccc(N(CCCl)CCCl)cc1
Prodrug reduction [13]: 0%
viability at 10 µM [15]: 45.8%
Prodrug reduction [17]: 0%
viability at 10 µM [18]: 43.3%
Prodrug reduction [20]: 86%
viability at 10 µM [22]: 56.4%
